According to paper PMC6358549 (Molecular Metabolism, 2018):
Where two headings read alike, the source gives them in different places. One block for each substance: values may come before it. No end group written: not given here.

Key:
[1] = general statement in the discussion, no reference given; cited from earlier work
healthy human volunteers = conditions: cited from earlier work
rat GIPR = conditions: cited from earlier work
[2] = aqueous solubility and aggregation; format: physicochemical; conditions: statement in the discussion, method not given
mGIPR = molecular target: T1, mGIPR (Mus musculus, UniProt Q0P543); assay: cAMP-response-element luciferase reporter gene assay, agonism at mouse GIPR; format: cell-based; conditions: Figure 5D
T1 sequence (Q0P543 19-460): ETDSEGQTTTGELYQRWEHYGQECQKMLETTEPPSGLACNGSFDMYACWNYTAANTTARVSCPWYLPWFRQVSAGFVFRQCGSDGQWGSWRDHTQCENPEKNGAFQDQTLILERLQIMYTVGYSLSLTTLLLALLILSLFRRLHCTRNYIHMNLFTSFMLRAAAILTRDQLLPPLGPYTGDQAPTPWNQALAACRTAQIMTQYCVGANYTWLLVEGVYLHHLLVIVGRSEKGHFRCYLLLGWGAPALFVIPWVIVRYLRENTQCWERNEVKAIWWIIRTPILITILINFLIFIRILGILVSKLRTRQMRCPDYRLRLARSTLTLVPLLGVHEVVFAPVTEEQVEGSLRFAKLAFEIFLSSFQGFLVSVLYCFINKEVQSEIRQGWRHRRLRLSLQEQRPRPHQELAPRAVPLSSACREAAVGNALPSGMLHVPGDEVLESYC

mouse GLP-1R = molecular target: T2, mouse GLP-1R (Mus musculus, UniProt O35659); assay: luciferase reporter gene assay, antagonism at mouse GLP-1R; format: cell-based; conditions: native hormone at EC90; Figure 5E
T2 sequence (O35659 22-463): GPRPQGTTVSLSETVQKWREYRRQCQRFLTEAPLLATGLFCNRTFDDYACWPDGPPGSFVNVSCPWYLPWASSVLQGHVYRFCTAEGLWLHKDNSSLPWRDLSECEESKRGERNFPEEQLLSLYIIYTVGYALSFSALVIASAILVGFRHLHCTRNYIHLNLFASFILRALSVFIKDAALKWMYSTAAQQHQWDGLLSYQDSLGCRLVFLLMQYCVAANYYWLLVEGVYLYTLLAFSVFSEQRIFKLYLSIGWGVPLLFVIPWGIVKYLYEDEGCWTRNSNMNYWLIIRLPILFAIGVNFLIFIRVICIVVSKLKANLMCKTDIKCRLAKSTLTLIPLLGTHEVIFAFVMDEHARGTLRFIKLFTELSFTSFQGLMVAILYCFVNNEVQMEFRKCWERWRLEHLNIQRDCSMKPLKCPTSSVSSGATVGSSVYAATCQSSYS

[3] = molecular target: mouse glucagon receptor (GcgR) (Mus musculus, UniProt Q61606); assay: luciferase reporter gene assay, antagonism at mouse glucagon receptor; format: cell-based; conditions: native hormone at EC90; Figure 5
mouse glucagon receptor (GcgR), sequence (Q61606 27-485): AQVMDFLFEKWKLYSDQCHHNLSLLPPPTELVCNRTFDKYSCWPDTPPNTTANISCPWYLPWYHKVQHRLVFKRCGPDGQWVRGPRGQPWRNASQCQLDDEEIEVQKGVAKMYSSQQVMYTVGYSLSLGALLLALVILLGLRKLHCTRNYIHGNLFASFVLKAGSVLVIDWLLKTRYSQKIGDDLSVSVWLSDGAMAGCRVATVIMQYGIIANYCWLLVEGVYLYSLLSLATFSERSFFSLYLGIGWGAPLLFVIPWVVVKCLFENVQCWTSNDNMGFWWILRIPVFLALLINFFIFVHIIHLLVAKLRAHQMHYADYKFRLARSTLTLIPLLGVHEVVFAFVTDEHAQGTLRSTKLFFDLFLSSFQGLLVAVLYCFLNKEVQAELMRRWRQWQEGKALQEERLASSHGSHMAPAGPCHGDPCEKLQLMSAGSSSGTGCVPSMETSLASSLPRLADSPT

hGIPR [4] = molecular target: T3, hGIPR (Homo sapiens, UniProt P48546); assay: cAMP-response-element luciferase reporter gene assay, agonism at human GIPR; format: cell-based; conditions: Figure 5B
T3 sequence (P48546 22-466): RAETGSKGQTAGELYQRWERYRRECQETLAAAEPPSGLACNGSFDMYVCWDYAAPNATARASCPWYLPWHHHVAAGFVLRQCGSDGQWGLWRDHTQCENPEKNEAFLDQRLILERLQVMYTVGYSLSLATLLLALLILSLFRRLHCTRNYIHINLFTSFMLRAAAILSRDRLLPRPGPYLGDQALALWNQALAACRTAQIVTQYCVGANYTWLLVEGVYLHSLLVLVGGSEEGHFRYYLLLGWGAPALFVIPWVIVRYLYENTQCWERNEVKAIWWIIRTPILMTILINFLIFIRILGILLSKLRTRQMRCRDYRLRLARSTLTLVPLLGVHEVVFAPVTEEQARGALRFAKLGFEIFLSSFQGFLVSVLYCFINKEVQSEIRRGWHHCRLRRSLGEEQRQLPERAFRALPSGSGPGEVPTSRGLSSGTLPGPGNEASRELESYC

DIO mice = assay: body weight change on chronic treatment of DIO mice; format: in vivo, mouse
hGIPR [5] = molecular target: T3, hGIPR; assay: luciferase reporter gene assay, antagonism at human GIPR; format: cell-based; conditions: co-incubated with native GIP at its EC50; 1% ovalbumin; Figure 5A
Outline: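 HEK293 or BHK cells overexpressing the human receptor with a CRE-linked firefly luciferase reporter were serum-deprived for 16 h. They were then incubated 5 h at 37 °C, 5% CO2 with native GIP at constant concentration plus serial dilutions of test compound. Luminescence was read after adding luciferase substrate. Each concentration was run in duplicate, and potency was fitted per experiment by non-linear three-parameter regression.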

Substance: Native, full-length GIP: native, full-length GIP
aggregation in liquid formulations [1]: prone to aggregation
aqueous solubility [1]: limited aqueous solubility

Substance: hGIP (3–30)-NH2: peptide-based GIPR antagonist from the literature (EGTFISDYSIAMDKIHQQDFVNWLLAQK-NH2; UniProt P09681 54-81, looked up, fragment)
insulinotropic response to GIP co-infusion (healthy human volunteers): blocked a majority of the insulinotropic response
affinity for the rat GIPR relative to hGIPR (rat GIPR): substantially reduced affinity

aqueous solubility [2]: sufficient aqueous solubility
hGIPR antagonism (hGIPR [5]): potent antagonism
Substance: hGIP(5–42) N^αAc K10[γEγE-C16] Arg18 [acyl GIPR antagonist]
partial agonism at mGIPR (mGIPR): did not exhibit any degree of partial agonism
cross-reactive antagonism to mouse GLP-1R (mouse GLP-1R): did not demonstrate any cross-reactive antagonism
cross-reactive antagonism to mouse glucagon receptor (GcgR) [3]: did not demonstrate any cross-reactive antagonism
partial agonism at hGIPR (hGIPR [4]): did not exhibit any degree of partial agonism
change in body weight relative to vehicle controls (DIO mice; daily sc 300 nmol/kg or 1 μmol/kg for ten days, N = 8): did not cause any measurable change in body weight

Substance: liraglutide [reference compound]
body weight lowered by (DIO mice; daily sc liraglutide 10 nmol/kg, Figure 5H): 10.9%
